Results collected from several papers.
Protocols differ between the studies behind these lines.
Target: Phosphatidylinositol 4-phosphate 5-kinase type-1 alpha (PIP5K1A, Homo sapiens, UniProt Q99755)

Structure (SMILES) | assay | conditions | remaining binding [%]
N[C@@H]1CCN(c2nccc(-c3cnn4ncccc34)n2)C1 | binding | 1 µM | 100
O=C(O)c1cc(-c2ccc(C3CCNCC3)cc2)c2ccc(-c3ccc(C(F)(F)F)cc3)cc2c1 | cell-free assay, competition with immobilised ligand | 1 µM | 78
CN(C)c1nccc(-c2cnc3ncccn23)n1 | binding | 1 µM | 72
C[C@@H](c1ccc(-n2cnc3c(N)ncnc32)cc1)N1CCc2nn(C)c(Cc3ccccc3)c2C1=O | binding, competition with immobilised ligand | 0.1 µM | 87
CN(C)c1nccc(-c2cnn3ncccc23)n1 | binding | 1 µM | 100
CCCOc1ccc([C@@H]2[C@@H](C(=O)O)[C@H](c3ccc4c(c3)OCO4)CN2CC(=O)Nc2c(CC)cccc2CC)cc1 | cell-free assay, competition with immobilised ligand | 1 µM | 90
O=C(Nc1c[nH]nc1C(=O)NC1CCNCC1)c1cc(F)cc(F)c1 | binding, competition with immobilised ligand | 1 µM | 100
O=C(c1ccc(Nc2ncc(Cl)c(-c3cc4ccccc4s3)n2)cc1)N1CCC(N2CCCC2)CC1 | binding, competition with immobilised ligand | 1 µM | 2.2
C[C@@H]1CCN(c2nccc(-c3cnn4ncccc34)n2)C1 | binding | 1 µM | 52
Cc1c[nH]c2nccc(Oc3c(F)cc(Nc4cc(Cl)nc(N)n4)cc3F)c12 | cell-free assay, competition with immobilised ligand | 0.1 µM | 68
CNC(=O)[C@@H]1CC[C@@H](n2c(-c3ccc4cnccc4c3)nc3ccc(C(=O)NCc4cccc(C(N)=O)c4)cc32)C1 | binding, competition with immobilised ligand | 1 µM | 92
CC(=O)c1c(NS(C)(=O)=O)c2cc(-c3ccc(Cl)cc3)c(-c3ccc(Cl)cc3Cl)nc2n(C)c1=O | cell-free assay, competition with immobilised ligand | 1 µM | 97
O=C(c1ccc(Nc2nccc(-c3cc4ccccc4s3)n2)cc1)N1CCC(N2CCCC2)CC1 | binding, competition with immobilised ligand | 1 µM | 2.8
COc1ccnn2ncc(-c3ccnc(N(C)C)n3)c12 | binding | 1 µM | 72
C=CC(=O)N1CCC(C(=O)NCC(=O)N2CCN(c3nc(-c4cnc(N)nc4C(F)F)nc(N4CCOCC4)n3)CC2)CC1 | binding, competition with immobilised ligand | 1 µM | 100
COc1cnc(Nc2cccc(S(N)(=O)=O)c2)nc1N1CCN(c2ccccc2)C(=O)C1 | binding, competition with immobilised ligand | 1 µM | 89
CN(c1ccnc(CNc2nc(Nc3ccc4c(c3)CC(=O)N4)ncc2C(F)(F)F)n1)S(C)(=O)=O | cell-free assay, competition with immobilised ligand | 1 µM | 12
Cc1cnc(Nc2ccc(C(=O)N3CCC(N4CCCC4)CC3)cc2)nc1-c1cc2ccccc2s1 | binding, competition with immobilised ligand | 1 µM | 1.5
CN(C(=O)c1ccccc1)c1cc(N(C)c2ccc3c(c2)CCc2ccc(C(=O)NCCN4CCOCC4)cc2C3=O)ccc1F | cell-free assay, competition with immobilised ligand | 1 µM | 100
c1cnn2ncc(-c3ccnc(N4CCC45COC5)n3)c2c1 | binding | 1 µM | 100
Cc1cc(C)c(-n2ccn3nc(-c4cccnc4)cc23)cc1NC(=O)c1cc(C#N)cc(S(F)(F)(F)(F)F)c1 | cell-free assay, competition with immobilised ligand | 0.1 µM | 95
Cc1cnn2ncc(-c3ccnc(N(C)C)n3)c2c1 | binding | 1 µM | 100
